The results in this text go back to ChEMBL document CHEMBL5030534, “Discovery of Novel Anti-Breast-Cancer Inhibitors by Synergistically Antagonizing Microtubule Polymerization and Aryl Hydrocarbon Receptor Expression” (J Med Chem, 2021).

For experiment [1], the system named is MCF7. Nature of the experiment: Induction of apoptosis in human MCF7 cells assessed as early apoptotic cells at 0.5 nM measured after 24 hrs by Annexin V-FITC and PI staining based flow cytometry assay (reference value: 0.90%). It counts as functional.
In experiment [2] the test system is MCF7. Nature of the experiment: Inhibition of cell migration in human MCF7 cells at 2 nM incubated for 24 hrs in presence of DMBA by inverted fluorescence microscopic method (reference value: 11.51%). Further details: scale not given: the % may be the effect or the level left. It counts as functional.
Experiment [3] in a line: Antiproliferative activity against human MCF7/ADR cells assessed as reduction in cell viability incubated for 48 hrs by MTT assay. It counts as functional, cell-based. The settings on record: MCF7, 48 h. The gist of the method:
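Cells seeded at 5 × 10³ per well, incubated overnight, then exposed to a range of compound concentrations for 48 h. MTT added for 4 h, medium replaced with DMSO, absorbance read at 570 nm. Three independent runs.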

For experiment [4], the system named is MCF7. The experiment is described as follows: Induction of apoptosis in human MCF7 cells assessed as early apoptotic cells at 2 nM measured after 24 hrs by Annexin V-FITC and PI staining based flow cytometry assay (reference value: 0.90%). Type of experiment: functional.
Experiment [5] concerns MCF7. The experiment is described as follows: Induction of apoptosis in human MCF7 cells assessed as necrotic cells at 2 nM measured after 24 hrs by Annexin V-FITC and PI staining based flow cytometry assay (reference value: 0.9%). It counts as functional.
The subject of experiment [6] is MCF7. The experiment is described as follows: Induction of apoptosis in human MCF7 cells assessed as early apoptotic cells at 2 nM measured after 24 hrs by Annexin V-FITC and PI staining based flow cytometry assay (reference value: 1%). It counts as functional.
Experiment [7] deals with MCF7. Nature of the experiment: Induction of apoptosis in human MCF7 cells assessed as late apoptotic cells at 2 nM measured after 24 hrs in presence of DMBA by Annexin V-FITC and PI staining based flow cytometry assay (reference value: 1.5%). Type of experiment: functional.
Experiment [8] deals with MCF7. Nature of the experiment: Induction of apoptosis in human MCF7 cells assessed as late apoptotic cells at 0.5 nM measured after 24 hrs by Annexin V-FITC and PI staining based flow cytometry assay (reference value: 2.06%). It counts as functional.
Experiment [9] concerns MCF-10A. The experiment is described as follows: Antiproliferative activity against human MCF-10A cells assessed as reduction in cell viability incubated for 48 hrs by MTT assay. It counts as cell-based. The gist of the method:
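Cells seeded at 5 × 10³ per well, incubated overnight, then exposed to a range of compound concentrations for 48 h. MTT added for 4 h, medium replaced with DMSO, absorbance read at 570 nm. MCF-7, L-O2 grown in DMEM; MCF-10A, MCF-7/ADR in RPMI 1640. Three independent runs.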

The subject of experiment [10] is MCF7. Nature of the experiment: Cell cycle arrest in human MCF7 cells assessed as decrease in Cdc2 protein expression. It counts as functional, cell-based. The settings on record: dose 1-4 nM. The gist of the method:
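MCF-7 seeded 4 × 10⁵ per well for 24 h, then DMSO or compound at 1, 2, 4 nM for 24 h. Lysates protein-normalized to 3 mg/mL by BCA, resolved on 4–20% SDS-PAGE and immunoblotted. Bands quantified relative to β-actin (cell-cycle proteins) or GAPDH (apoptosis proteins); n = 3.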

The test system of experiment [11] is MCF7. Nature of the experiment: Induction of apoptosis in human MCF7 cells assessed as viable cells at 2 nM measured after 24 hrs by Annexin V-FITC and PI staining based flow cytometry assay (reference value: 96.5%). Type of experiment: functional. The settings on record: read-out: Activity.
Experiment [12] relates to MCF7. Nature of the experiment: Induction of apoptosis in human MCF7 cells assessed as viable cells at 1 nM measured after 24 hrs by Annexin V-FITC and PI staining based flow cytometry assay (reference value: 96.8%). It counts as functional. To be noted: read-out: Activity.
In experiment [13] the target is Tubulin beta (Homo sapiens) (UniProt P68371+Q9H4B7+Q13509+P04350+Q3ZCM7+P07437+Q13885+Q9BVA1+Q9BUF5+A6NNZ2). Nature of the experiment: Inhibition of beta-tubulin polymerization in human MCF7 cells assessed as inhibition of EBI-beta-tubulin adduct formation at 1 to 4 nM measured after 2 hrs by Western blot-based EBI competition assay. To be noted: dose 1-4 nM. Type of experiment: cell-based.

For experiment [14], the system named is MCF7. The experiment is described as follows: Cell cycle arrest in human MCF7 cells assessed as increase in Cyclin B1 protein expression. The settings on record: dose 1-4 nM.
The test system of experiment [15] is MCF7. The experiment is described as follows: Cell cycle arrest in human MCF7 cells assessed as accumulation of cells at G2/M phase at 0.5 to 2 nM measured after 24 hrs by propidium iodide staining based flow cytometric analysis relative to control. Type of experiment: functional. To be noted: dose 0.5-2 nM. The gist of the method: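 MCF-7 seeded 4 × 10⁵ per well for 24 h, treated with DMSO or 0.5, 1, 2 nM. Fixed in 75% ethanol at −20 °C for 12 h, stained with PI by cell-cycle kit, analysed by flow cytometry. Three runs.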

Experiment [16] relates to MCF7. The experiment is described as follows: Induction of mitochondrial membrane potential loss in human MCF7 cells at 1 nM measured after 24 hrs by JC-1 staining based flow cytometry analysis (reference value: 3.01%). Type of experiment: functional.
In experiment [17] the test system is MCF7. The experiment is described as follows: Induction of mitochondrial membrane potential loss in human MCF7 cells at 2 nM measured after 24 hrs by JC-1 staining based flow cytometry analysis (reference value: 3.01%). It counts as functional.
Experiment [18] deals with MCF7. Nature of the experiment: Antitumor activity against human MCF7 cells xenografted in BALB/c nude mouse assessed as decrease in tumor weight at 0.5 mg/kg, iv administered every 2 days for 21 days and measured every 2 days. Type of experiment: functional. Further details: scale not given: the % may be the effect or the level left. The settings on record: time 21 day. The gist of the method: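 MCF-7 cells (6 × 10⁶) injected subcutaneously into right flank of BALB/c nude mice; after 7 days animals randomized, eight per group. Dosing iv every 2 days for 21 days, vehicle 10% DMSO/5% Tween 80/85% saline. Tumor size and body weight recorded every 2 days; tumors excised and weighed at sacrifice.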

SMILES strings stand for the structures. Activity calls are given as the source filed them. The calls are words filed in the database; no cut-off is given here.

Take `Cc1nc(N(C)c2ccc3c(c2)cc(C)n3C)c2ccccc2n1`: the Activity in experiment [1] is reported as 1.28%; in experiment [2], 6.34%; in [4] it was 12.1%; in [5], 8.3%; in experiment [6], 6.9%; in experiment [7] it was 22%. Also, the Activity in [8] was 2.17%; in [10], “Dose-Dependent Effect”; in experiment [14] it was “Dose-Dependent Effect”; in [15], 46.87%; in experiment [16], 6.49%; in experiment [17], 24.7%. In experiment [18], the Activity was determined as 73.2%. The IC50 in experiment [3] was found to be 0.9 nM; in experiment [9] it was 9.3 nM. Besides, the viability at 0.002 µM in experiment [11] was 40.1%. Further, the viability at 0.001 µM in experiment [12] came to 61.5%. Further, the inhibition entry in experiment [13] was “Active”.
